According to ChEMBL document CHEMBL5724801, “EUbOPEN Chemogenomics Library - Multiplex” (2024):
Values joined by “and” are separate entries in the source; they are usually repeats but may differ in a detail not shown here. Identical values can stand only once.

How the values were obtained:
HEK-293T = assay: Multiplex assay against HEK293T; format: toxicity, cell-based; settings: human
Summary of the method: (§1)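 Per cents of healthy-nucleus cells form the tubulin, mitochondrial-mass and membrane-permeability phenotype values. Live cells were stained at seeding with Hoechst33342, BioTracker Green Microtubule Cytoskeleton Dye, MitoTracker Red and Annexin V Alexa Fluor 680. After compound addition they were imaged on a CQ1 microscope at 37°C and 5% CO2, and CellPathfinder machine-learning gating split them into Hoechst high-intensity objects or normal cells, normal cells into healthy, pyknosed or fragmented nuclei, and pyknosed cells into mitotic or apoptotic.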

Fibroblast = assay: Multiplex assay against human fibroblast; format: toxicity, cell-based; summary of the method: as §1
[1] = 12 h, 1 µM, compound concentration 1 uM
[2] = 12 h, 10 µM, compound concentration 10 uM
[3] = 24 h, 1 µM, compound concentration 1 uM
[4] = 24 h, 10 µM, compound concentration 10 uM
[5] = 48 h, 1 µM, compound concentration 1 uM
[6] = 48 h, 10 µM, compound concentration 10 uM

In the case of `CN1CCN2c3ccccc3Cc3ccccc3C2C1.Cl` (configuration not stated) [MIANSERIN HYDROCHLORIDE], the “Population Apoptotic (%)” value (HEK-293T; [1]) was 23% and 46%, the “Population Fragmented Nuclei (%)” value (HEK-293T; [1]) was 5% and 7% and the “Population Healthy Nuclei (%)” value (HEK-293T; [1]) was 79% and 77%. For the same molecule, the “Population Hoechst High Intensity Objects (%)” value (HEK-293T; [1]) was 5% and 10%, the “Population Membrane Permeable-Phenotype (%)” value (HEK-293T; [1]) was 0% and the “Population Mitochondria Different-Phenotype (%)” value (HEK-293T; [1]) was 36% and 63%. The “Population Mitotic Cells (%)” value (HEK-293T; [1]) was 76% and 53%, the “Population Normal (%)” value (HEK-293T; [1]) was 94% and 89% and the “Population Pyknosed Nuclei (%)” value (HEK-293T; [1]) was 14%. For the same molecule, the “Population Tubulin-Different-Phenotype (%)” value (HEK-293T; [1]) was 21% and 17%, the “Total Cell Count” value (HEK-293T; [1]) was 338 and 376 and the “Population Apoptotic (%)” value (HEK-293T; [2]) was 34% and 42%. The “Population Fragmented Nuclei (%)” value (HEK-293T; [2]) was 5%, the “Population Healthy Nuclei (%)” value (HEK-293T; [2]) was 81% and 85% and the “Population Hoechst High Intensity Objects (%)” value (HEK-293T; [2]) was 9% and 4%. The “Population Membrane Permeable-Phenotype (%)” value (HEK-293T; [2]) was 1% and 0%, the “Population Mitochondria Different-Phenotype (%)” value (HEK-293T; [2]) was 45% and 53% and the “Population Mitotic Cells (%)” value (HEK-293T; [2]) was 65% and 57%. The “Population Normal (%)” value (HEK-293T; [2]) was 90% and 95%, the “Population Pyknosed Nuclei (%)” value (HEK-293T; [2]) was 13% and 8% and the “Population Tubulin-Different-Phenotype (%)” value (HEK-293T; [2]) was 40% and 28%. The “Total Cell Count” value (HEK-293T; [2]) was 410 and 491, the “Population Apoptotic (%)” value (HEK-293T; [3]) was 22% and 26% and the “Population Fragmented Nuclei (%)” value (HEK-293T; [3]) was 9% and 10%. For the same molecule, the “Population Healthy Nuclei (%)” value (HEK-293T; [3]) was 80%, the “Population Hoechst High Intensity Objects (%)” value (HEK-293T; [3]) was 1% and 8% and the “Population Membrane Permeable-Phenotype (%)” value (HEK-293T; [3]) was 0%. The “Population Mitochondria Different-Phenotype (%)” value (HEK-293T; [3]) was 21% and 37%, the “Population Mitotic Cells (%)” value (HEK-293T; [3]) was 77% and 73% and the “Population Normal (%)” value (HEK-293T; [3]) was 98% and 91%. For the same molecule, the “Population Pyknosed Nuclei (%)” value (HEK-293T; [3]) was 10% and 9%, the “Population Tubulin-Different-Phenotype (%)” value (HEK-293T; [3]) was 14% and 16% and the “Total Cell Count” value (HEK-293T; [3]) was 479 and 486. For the same molecule, the “Population Apoptotic (%)” value (HEK-293T; [4]) was 24% and 32%, the “Population Fragmented Nuclei (%)” value (HEK-293T; [4]) was 8% and 5% and the “Population Healthy Nuclei (%)” value (HEK-293T; [4]) was 77% and 84%. For the same molecule, the “Population Hoechst High Intensity Objects (%)” value (HEK-293T; [4]) was 5% and 3%, the “Population Membrane Permeable-Phenotype (%)” value (HEK-293T; [4]) was 0% and the “Population Mitochondria Different-Phenotype (%)” value (HEK-293T; [4]) was 31% and 36%. The “Population Mitotic Cells (%)” value (HEK-293T; [4]) was 75% and 67%, the “Population Normal (%)” value (HEK-293T; [4]) was 94% and 96% and the “Population Pyknosed Nuclei (%)” value (HEK-293T; [4]) was 14% and 10%. The “Population Tubulin-Different-Phenotype (%)” value (HEK-293T; [4]) was 34% and 21%, the “Total Cell Count” value (HEK-293T; [4]) was 486 and 612 and the “Population Apoptotic (%)” value (HEK-293T; [5]) was 13% and 37%. For the same molecule, the “Population Fragmented Nuclei (%)” value (HEK-293T; [5]) was 15% and 16%, the “Population Healthy Nuclei (%)” value (HEK-293T; [5]) was 77% and 78% and the “Population Hoechst High Intensity Objects (%)” value (HEK-293T; [5]) was 1% and 3%. The “Population Membrane Permeable-Phenotype (%)” value (HEK-293T; [5]) was 1% and 0%, the “Population Mitochondria Different-Phenotype (%)” value (HEK-293T; [5]) was 15% and 18% and the “Population Mitotic Cells (%)” value (HEK-293T; [5]) was 86% and 62%. For the same molecule, the “Population Normal (%)” value (HEK-293T; [5]) was 98% and 96%, the “Population Pyknosed Nuclei (%)” value (HEK-293T; [5]) was 6% and 4% and the “Population Tubulin-Different-Phenotype (%)” value (HEK-293T; [5]) was 9%. The “Total Cell Count” value (HEK-293T; [5]) was 812 and 761, the “Population Apoptotic (%)” value (HEK-293T; [6]) was 24% and 35% and the “Population Fragmented Nuclei (%)” value (HEK-293T; [6]) was 14%. For the same molecule, the “Population Healthy Nuclei (%)” value (HEK-293T; [6]) was 76% and 79%, the “Population Hoechst High Intensity Objects (%)” value (HEK-293T; [6]) was 2% and 1% and the “Population Membrane Permeable-Phenotype (%)” value (HEK-293T; [6]) was 0% and 1%. The “Population Mitochondria Different-Phenotype (%)” value (HEK-293T; [6]) was 18% and 14%, the “Population Mitotic Cells (%)” value (HEK-293T; [6]) was 75% and 64% and the “Population Normal (%)” value (HEK-293T; [6]) was 97% and 98%. For the same molecule, the “Population Pyknosed Nuclei (%)” value (HEK-293T; [6]) was 8% and 6%, the “Population Tubulin-Different-Phenotype (%)” value (HEK-293T; [6]) was 17% and 11% and the “Total Cell Count” value (HEK-293T; [6]) was 702 and 860. The “Population Apoptotic (%)” value (Fibroblast; [1]) was 55% and 38%, the “Population Fragmented Nuclei (%)” value (Fibroblast; [1]) was 28% and 27% and the “Population Healthy Nuclei (%)” value (Fibroblast; [1]) was 56% and 50%. For the same molecule, the “Population Hoechst High Intensity Objects (%)” value (Fibroblast; [1]) was 2% and 4%, the “Population Mitochondria Different-Phenotype (%)” value (Fibroblast; [1]) was 0% and 5% and the “Population Mitotic Cells (%)” value (Fibroblast; [1]) was 45% and 61%. For the same molecule, the “Population Normal (%)” value (Fibroblast; [1]) was 97% and 95%, the “Population Pyknosed Nuclei (%)” value (Fibroblast; [1]) was 14% and 22% and the “Population Tubulin-Different-Phenotype (%)” value (Fibroblast; [1]) was 31% and 56%. For the same molecule, the “Total Cell Count” value (Fibroblast; [1]) was 138 and 119, the “Population Apoptotic (%)” value (Fibroblast; [2]) was 55% and 33% and the “Population Fragmented Nuclei (%)” value (Fibroblast; [2]) was 15% and 24%. The “Population Healthy Nuclei (%)” value (Fibroblast; [2]) was 68% and 48%, the “Population Hoechst High Intensity Objects (%)” value (Fibroblast; [2]) was 5% and 6% and the “Population Membrane Permeable-Phenotype (%)” value (Fibroblast; [2]) was 1% and 3%. For the same molecule, the “Population Mitochondria Different-Phenotype (%)” value (Fibroblast; [2]) was 3% and 7%, the “Population Mitotic Cells (%)” value (Fibroblast; [2]) was 44% and 66% and the “Population Normal (%)” value (Fibroblast; [2]) was 94% and 93%. The “Population Pyknosed Nuclei (%)” value (Fibroblast; [2]) was 15% and 27%, the “Population Tubulin-Different-Phenotype (%)” value (Fibroblast; [2]) was 14% and 40% and the “Total Cell Count” value (Fibroblast; [2]) was 126 and 116. The “Population Apoptotic (%)” value (Fibroblast; [3]) was 52% and 36%, the “Population Fragmented Nuclei (%)” value (Fibroblast; [3]) was 32% and 30% and the “Population Healthy Nuclei (%)” value (Fibroblast; [3]) was 55% and 50%. For the same molecule, the “Population Hoechst High Intensity Objects (%)” value (Fibroblast; [3]) was 2% and 3%, the “Population Membrane Permeable-Phenotype (%)” value (Fibroblast; [3]) was 0% and 6% and the “Population Mitochondria Different-Phenotype (%)” value (Fibroblast; [3]) was 2% and 1%. The “Population Mitotic Cells (%)” value (Fibroblast; [3]) was 47% and 63%, the “Population Normal (%)” value (Fibroblast; [3]) was 97% and 96% and the “Population Pyknosed Nuclei (%)” value (Fibroblast; [3]) was 12% and 19%. The “Population Tubulin-Different-Phenotype (%)” value (Fibroblast; [3]) was 29% and 53%.
